According to ChEMBL document CHEMBL3044755, “5-Methyl-1,2,3-thiadiazoles synthesized via ugi reaction and their fungicidal and antiviral activities” (J Agric Food Chem, 2010):

How the values were obtained:
Format in all cases: functional
Cercospora beticola = assay: Fungicidal activity against Cercospora beticola at 50 ug/ml by growth inhibition method; conditions: read-out: GI
Summary of the method: (§1)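 Mycelial growth inhibition on potato dextrose agar. The panel covered Alternaria solani, Botrytis cinerea, Cercospora arachidicola, C. beticola, Colletotrichum lagenarium, Fusarium oxysporum, Gibberella zeae, Puccinia triticina, Phytophthora infestans, Physalospora piricola, Pellicularia sasakii and Rhizoctonia solani.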

Alternaria solani = assay: Fungicidal activity against Alternaria solani at 50 ug/ml by growth inhibition method; conditions: read-out: GI; summary of the method: as §1
Tobacco mosaic virus [1] = assay: In vitro antiviral activity against Tobacco mosaic virus (TMV) infected tobacco leaves at 100 ug/ml
[2] = system: Botryosphaeria berengeriana; assay: Fungicidal activity against Botryosphaeria berengeriana at 50 ug/ml by growth inhibition method; conditions: read-out: GI; summary of the method: as §1
Phytophthora infestans = assay: Fungicidal activity against Phytophthora infestans at 50 ug/ml by growth inhibition method; conditions: read-out: GI; summary of the method: as §1
Puccinia triticina = assay: Fungicidal activity against Puccinia triticina at 50 ug/ml by growth inhibition method; conditions: read-out: GI; summary of the method: as §1
Rhizoctonia solani = assay: Fungicidal activity against Rhizoctonia solani at 50 ug/ml by growth inhibition method; conditions: read-out: GI; summary of the method: as §1
Tobacco mosaic virus [3] = assay: In vitro antiviral activity against Tobacco mosaic virus (TMV) infected tobacco leaves at 500 ug/ml
Colletotrichum lagenaria = assay: Fungicidal activity against Colletotrichum lagenaria at 50 ug/ml by growth inhibition method; conditions: read-out: GI; summary of the method: as §1
Fusarium graminearum = assay: Fungicidal activity against Fusarium graminearum at 50 ug/ml by growth inhibition method; conditions: read-out: GI; summary of the method: as §1
Mycosphaerella arachidis = assay: Fungicidal activity against Mycosphaerella arachidis at 50 ug/ml by growth inhibition method; conditions: read-out: GI; summary of the method: as §1
Thanatephorus cucumeris = assay: Fungicidal activity against Thanatephorus cucumeris at 50 ug/ml by growth inhibition method; conditions: read-out: GI; summary of the method: as §1

Compound	inhibition of growth at 50 µg/mL (Cercospora beticola) [%]	inhibition of growth at 50 µg/mL (Alternaria solani) [%]	inhibition at 100 µg/mL (Tobacco mosaic virus [1]) [%]	inhibition of growth at 50 µg/mL [2] [%]	inhibition of growth at 50 µg/mL (Phytophthora infestans) [%]	inhibition of growth at 50 µg/mL (Puccinia triticina) [%]	inhibition of growth at 50 µg/mL (Rhizoctonia solani) [%]	inhibition at 500 µg/mL (Tobacco mosaic virus [3]) [%]	inhibition of growth at 50 µg/mL (Colletotrichum lagenaria) [%]	inhibition of growth at 50 µg/mL (Fusarium graminearum) [%]	inhibition of growth at 50 µg/mL (Mycosphaerella arachidis) [%]	inhibition of growth at 50 µg/mL (Thanatephorus cucumeris) [%]
Cc1ccc(N(C(=O)c2nnsc2C)C(C(=O)NC2CCCCC2)c2ccc(Cl)cc2)cc1F (stereo not drawn)	13	0	8	0	6	0	22	14	0	0	18	0
Cc1ccc(N(C(=O)c2nnsc2C)C(C(=O)NC2CCCCC2)c2ccccc2Cl)cc1F (stereo not drawn)	0	0	16	0	25	0	22	53	0	45	0	0
Cc1ccc(N(C(=O)c2nnsc2C)C(C(=O)NC2CCCCC2)c2cccc(F)c2)cc1F (stereo not drawn)	25	50	52	8	44	0	2	30	43	9	27	11
Cc1ccc(N(C(=O)c2nnsc2C)C(C(=O)NC2CCCCC2)c2ccccc2F)cc1F (stereo not drawn)	25	63	33	0	50	0	59	58	57	73	55	0
Cc1ccc(N(C(=O)c2nnsc2C)C(C(=O)NC2CCCCC2)c2ccc(C(F)(F)F)cc2)cc1F (stereo not drawn)	0	0	27	0	0	0	22	36	14	9	0	0
Cc1ccc(N(C(=O)c2nnsc2C)C(C(=O)NC2CCCCC2)c2cccc(C(F)(F)F)c2)cc1F (stereo not drawn)	25	25	35	0	25	0	22	72	29	14	27	13
Cc1ccc(N(C(=O)c2nnsc2C)C(C(=O)NC2CCCCC2)c2ccccc2C(F)(F)F)cc1F (stereo not drawn)	25	44	31	0	25	0	4	20	14	0	0	0
Cc1ccc(C(C(=O)NC2CCCCC2)N(C(=O)c2nnsc2C)c2ccc(C)c(F)c2)cc1 (stereo not drawn)	25	0	21	8	25	0	2	53	14	0	27	15
Cc1ccc(N(C(=O)c2nnsc2C)C(C(=O)NC2CCCCC2)c2ccccc2C)cc1F (stereo not drawn)	25	38	13	0	44	0	22	35	29	0	0	0
